Assay outcomes: PubChem, The Scripps Research Institute Molecular Screening Center
In the library only some 2.3% were active in any assay of this set; here they are far more common.
ADAM17 inh: ADAM17 inhibitors, primary screen, biochemical, QFRET; AID 720648, 2013; inhibition, % at 6.95 µM; 370,000 tested, 0.83% active; recombinant ADAM17, EDANS/DABCYL FRET peptide cleavage;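 active = inhibition above the mean of compounds lying between control limits plus 3 SD, set per campaign, cut at about 8.5% in these data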;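 note: 0% = DMSO-only wells as the low control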
PLC-beta3 inh: human PLC-beta3 inhibitors, primary screen, biochemical, fluorescence; 1-phosphatidylinositol 4,5-bisphosphate phosphodiesterase beta-3 (Homo sapiens), Q01970; Purified PLC-beta3, fluorogenic substrate; inhibition, % at 12.2 µM; 370,000 tested, 0.18% active; in the data active = inhibition above about 11%;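 note: 0% = median of compound wells on plate and 100% = full blocker control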
DDE Tn6 FP inh: inhibitors of Tn6 peptide binding to fibrin DD(E), primary screen, biochemical, fluorescence polarization, human fibrin, Tn6 probe; Fibrin DD(E) TRITC-Tn6 fluorescence polarization displacement; inhibition, % at 8.3 µM; 370,000 tested, 0.21% active; AID 720509, 2013;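 active = inhibition above a per-campaign cutoff: mean of compounds within control limits plus 3 SD, cut at about 15% in these data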;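 note: 0% = median of all compound wells on the plate and 100% = blocking peptide control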
Target sequence (P02675 whole entry, looked up): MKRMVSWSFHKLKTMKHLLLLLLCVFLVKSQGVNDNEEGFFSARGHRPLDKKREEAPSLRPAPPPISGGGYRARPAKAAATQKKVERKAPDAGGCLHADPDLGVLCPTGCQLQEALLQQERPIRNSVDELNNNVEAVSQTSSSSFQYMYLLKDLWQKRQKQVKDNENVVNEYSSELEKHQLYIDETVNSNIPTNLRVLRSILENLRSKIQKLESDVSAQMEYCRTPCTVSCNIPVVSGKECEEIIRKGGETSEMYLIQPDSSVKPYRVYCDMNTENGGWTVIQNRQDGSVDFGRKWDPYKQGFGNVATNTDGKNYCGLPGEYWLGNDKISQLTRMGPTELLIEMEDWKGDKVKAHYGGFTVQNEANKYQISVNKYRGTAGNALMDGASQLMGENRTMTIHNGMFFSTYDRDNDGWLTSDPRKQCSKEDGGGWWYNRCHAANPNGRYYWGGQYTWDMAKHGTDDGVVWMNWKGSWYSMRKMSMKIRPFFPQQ
Tn7 DDE FP: inhibitors of Tn7 peptide binding to fibrin DD(E), primary screen, biochemical, fluorescence polarization, human fibrin, Tn7 probe | Fibrinogen beta chain (Homo sapiens), P02675 | FP displacement of FITC-Tn7 peptide from fibrin DD(E); 0% = median of compound wells per plate | inhibition, % at 8.3 µM | 370,000 tested, 0.13% active | AID 720508, 2013;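 active = inhibition above the mean of compounds falling within the control limits plus 3 SD of them, cut at about 14% in these data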;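 note: 0% = plate median of compound wells and 100% = 10 µM Aha-Tn7 peptide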
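Assay system: Human fibrin DD(E) protein | Medium: Tris buffer with calcium and detergent, pH 7.8 | Reagent: 0.1 µM fluorescent Tn7 | Compound dosing: Single point at 8.3 µM | Times: 10 min preincubation, 3 h with tracer, room temperature | Detection: Fluorescence polarization of the labelled Tn7 tracer | Controls: Aha-Tn7 high control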
ADAM10 inh: human ADAM10 inhibitors, primary screen, biochemical, QFRET, HTS | Disintegrin and metalloproteinase domain-containing protein 10 (Homo sapiens), O14672 | 370,000 tested, 0.62% active | inhibition, % at 7 µM | recombinant ADAM10, EDANS/DABCYL FRET peptide cleavage, 3 h;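 active = inhibition above a per-campaign cutoff equal to the mean of compounds falling between control-based bounds plus 3 SD, cut at about 20% in these data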;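 note: 0% = DMSO wells while the 100% control is not disclosed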
PLC-gamma1 inh: PLC-gamma1 enzyme inhibitors, primary screen, biochemical, fluorescence, purified enzyme | inhibition, % at 12.2 µM | fluorogenic substrate | 1-phosphatidylinositol 4,5-bisphosphate phosphodiesterase gamma-1 (Homo sapiens), P19174 | 370,000 tested, 0.84% active; in the data active = inhibition above about 9.5%
ADAM10 confirm: human ADAM10 inhibitors, confirmation, biochemical, QFRET, triplicate; shares compounds with ADAM10 inh; ADAM10 QFRET peptide cleavage, EDANS fluorescence; inhibition, % at 6.95 µM; 2,100 tested, 1% active; AID 743208, 2013;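 active = inhibition above about 20% chosen separately for each screening run, limit read from the data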;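 note: 0% = DMSO wells and 100% = marimastat wells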
ADAM17 ctr: ADAM17 inhibitors, counter-screen for ADAM10 exosite inhibitor project, biochemical, QFRET, high throughput. shares compounds with ADAM10 inh. ADAM17 QFRET peptide cleavage, EDANS fluorescence. 2,100 tested, 0.5% active. inhibition, % at 6.95 µM;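 active = mean triplicate inhibition above the solvent-only control wells' mean plus 3 SD, cut at about 12% in these data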;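 note: 0% = DMSO wells and 100% = marimastat wells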
Active calls of the source: *.

What do the screens show for `COc1ccc(/C=N/NC(=O)c2ccn[nH]2)cc1COc1ccc(Cl)cc1Cl`?
ADAM17 inh: 3.0; PLC-beta3 inh: -3.5; DDE Tn6 FP inh: -10.8; Tn7 DDE FP: -3.4; ADAM10 inh: 20.6*; PLC-gamma1 inh: -0.1; ADAM10 confirm: 7.0; ADAM17 ctr: 3.5

How did OC(c1ccc(Cl)c(Cl)c1)c1ncc(-c2ccccc2C(F)(F)F)[nH]1 (centres undefined) do in these assays?
ADAM17 inh: 10.2*; PLC-beta3 inh: 2.3; DDE Tn6 FP inh: -2.0; Tn7 DDE FP: 2.1; ADAM10 inh: 21.6*; PLC-gamma1 inh: 6.8; ADAM10 confirm: 2.0; ADAM17 ctr: 1.0

Results for COc1cc(C(=O)Nc2ccccc2NC(=O)c2cc(OC)c(OC)c(OC)c2)cc(OC)c1OC ?
ADAM17 inh: 4.4; PLC-beta3 inh: -0.6; DDE Tn6 FP inh: 9.8; Tn7 DDE FP: -5.7; ADAM10 inh: 3.5; PLC-gamma1 inh: 2.6

What do the screens show for `Cc1ccc(-c2n[nH]c(=S)n2/N=C/C=C\c2ccccc2[N+](=O)[O-])cc1`?
ADAM17 inh: 7.5; PLC-beta3 inh: 6.3; DDE Tn6 FP inh: -0.9; Tn7 DDE FP: -2.8; ADAM10 inh: 29.3*; PLC-gamma1 inh: 4.2; ADAM10 confirm: 0.8; ADAM17 ctr: -0.3

What do the screens show for `C#CCCN([C@@H](CC(C)C)C(=O)OC)S(=O)(=O)c1ccccc1Br`?
ADAM17 inh: 0.6; PLC-beta3 inh: -0.9; DDE Tn6 FP inh: -10.9; Tn7 DDE FP: 5.3; ADAM10 inh: 2.9; PLC-gamma1 inh: -1.9

What do the screens show for `Cc1ccc(C)c(S(=O)(=O)N2CCC(c3nc4c(nnn4Cc4ccc5c(c4)OCCO5)c(=O)[nH]3)CC2)c1`?
ADAM17 inh: 5.0; PLC-beta3 inh: -5.2; DDE Tn6 FP inh: 5.0; Tn7 DDE FP: 1.5; ADAM10 inh: 23.8*; PLC-gamma1 inh: 3.0; ADAM10 confirm: 11.4; ADAM17 ctr: 3.1

How did C[C@H](NC(=O)c1nc[nH]c1C(=O)NCC(=O)OCc1ccccc1)C(=O)OCc1ccccc1 do in these assays?
ADAM17 inh: 6.0; PLC-beta3 inh: 2.6; DDE Tn6 FP inh: 6.7; Tn7 DDE FP: 5.2; ADAM10 inh: 12.0; PLC-gamma1 inh: 2.0

What do the screens show for `O=C(NCc1ccc(F)cc1)C1CCCN(c2nc3ccccc3o2)C1` (centres undefined)?
ADAM17 inh: -1.3; PLC-beta3 inh: 2.1; DDE Tn6 FP inh: 4.7; Tn7 DDE FP: -3.2; ADAM10 inh: -0.3; PLC-gamma1 inh: 1.4

How did Cc1ccnc(NCc2cccc3ccccc23)c1 do in these assays?
ADAM17 inh: 1.6; PLC-beta3 inh: -0.1; DDE Tn6 FP inh: -3.3; Tn7 DDE FP: -0.6; ADAM10 inh: 23.0*; PLC-gamma1 inh: 1.8; ADAM10 confirm: 1.8; ADAM17 ctr: -0.1

How did CC(Nc1nc(-c2ccc(F)cc2)cs1)c1nc2cc(Cl)c(N3CCCCC3)cc2n1CCCO (centres undefined) do in these assays?
ADAM17 inh: 3.6; PLC-beta3 inh: -61.2; DDE Tn6 FP inh: 0.3; Tn7 DDE FP: 2.0; ADAM10 inh: 42.2*; PLC-gamma1 inh: -36.1; ADAM10 confirm: 4.0; ADAM17 ctr: 2.1

Results for CC(C)(C)c1ccc(Cn2nnc3c(=O)[nH]c(C4CCCN(C(=O)Cc5cccs5)C4)nc32)cc1 (centres undefined) ?
ADAM17 inh: 1.0; PLC-beta3 inh: -0.7; DDE Tn6 FP inh: -5.1; Tn7 DDE FP: -1.6; ADAM10 inh: 6.3; PLC-gamma1 inh: -0.2

How did COc1ccccc1N(C)S(=O)(=O)c1ccc(Cl)c(C(=O)NNC(=O)c2ccccc2O)c1 do in these assays?
ADAM17 inh: 5.1; PLC-beta3 inh: -6.8; DDE Tn6 FP inh: -11.6; Tn7 DDE FP: -6.7; ADAM10 inh: 6.2; PLC-gamma1 inh: -1.2

What do the screens show for `O=C1CSC(c2cccc(F)c2)N1c1c(F)cccc1F` (centres undefined)?
ADAM17 inh: 1.0; PLC-beta3 inh: 6.6; DDE Tn6 FP inh: 0.1; Tn7 DDE FP: 2.3; ADAM10 inh: 22.5*; PLC-gamma1 inh: 8.4; ADAM10 confirm: 0.1; ADAM17 ctr: 0.3

Results for COc1ccc(NC(=O)Nc2ccc3c(c2)C(=O)N([C@H](C)CO)C[C@H](C)[C@@H](CN(C)C(=O)Nc2ccc(OC)cc2)O3)cc1 ?
ADAM17 inh: -2.1; PLC-beta3 inh: 0.9; DDE Tn6 FP inh: 12.1; Tn7 DDE FP: -0.2; ADAM10 inh: -7.0; PLC-gamma1 inh: 1.7

How did CS(=O)(=O)c1ccc(C(=O)OCC#CCSc2nnc(-c3cccc4ccccc34)o2)cc1 do in these assays?
ADAM17 inh: -8.3; PLC-beta3 inh: -5.5; DDE Tn6 FP inh: -3.4; Tn7 DDE FP: 4.4; ADAM10 inh: -12.3; PLC-gamma1 inh: -5.1

What do the screens show for `COC(=O)[C@]12C[C@H](CC(=O)N3CCOCC3)C(=O)N(Cc3cccc4ccccc34)C1=C[C@H](C(C)C)O[C@@H]2C1CC1`?
ADAM17 inh: -2.8; PLC-beta3 inh: 1.2; DDE Tn6 FP inh: -5.0; Tn7 DDE FP: 2.9; ADAM10 inh: -5.6; PLC-gamma1 inh: 0.5

What do the screens show for `CC(C)(C)c1ccc(Cn2nnc3c(=O)[nH]c(C4CCCN(C(=O)c5cccs5)C4)nc32)cc1` (centres undefined)?
ADAM17 inh: 7.8; PLC-beta3 inh: -3.1; DDE Tn6 FP inh: -10.3; Tn7 DDE FP: 7.3; ADAM10 inh: 23.9*; PLC-gamma1 inh: 7.5; ADAM10 confirm: 0.9; ADAM17 ctr: 0.3

Results for CC(NC(=O)c1cccs1)C(S)c1ccccc1 (centres undefined) ?
ADAM17 inh: 14.6*; PLC-beta3 inh: 5.7; DDE Tn6 FP inh: -7.2; Tn7 DDE FP: 4.9; ADAM10 inh: 34.5*; PLC-gamma1 inh: 9.0; ADAM10 confirm: 6.5; ADAM17 ctr: 1.6

What do the screens show for `CC(C(=O)N1CCc2ccccc21)N1CCN(S(=O)(=O)c2cccs2)CC1` (centres undefined)?
ADAM17 inh: -4.8; PLC-beta3 inh: -1.4; DDE Tn6 FP inh: -5.6; Tn7 DDE FP: -1.2; ADAM10 inh: -0.6; PLC-gamma1 inh: 3.3
